One data set concerns the target T1, Cytochrome P450 2B6 (Homo sapiens, UniProt P20813).
T1 sequence (P20813 whole entry): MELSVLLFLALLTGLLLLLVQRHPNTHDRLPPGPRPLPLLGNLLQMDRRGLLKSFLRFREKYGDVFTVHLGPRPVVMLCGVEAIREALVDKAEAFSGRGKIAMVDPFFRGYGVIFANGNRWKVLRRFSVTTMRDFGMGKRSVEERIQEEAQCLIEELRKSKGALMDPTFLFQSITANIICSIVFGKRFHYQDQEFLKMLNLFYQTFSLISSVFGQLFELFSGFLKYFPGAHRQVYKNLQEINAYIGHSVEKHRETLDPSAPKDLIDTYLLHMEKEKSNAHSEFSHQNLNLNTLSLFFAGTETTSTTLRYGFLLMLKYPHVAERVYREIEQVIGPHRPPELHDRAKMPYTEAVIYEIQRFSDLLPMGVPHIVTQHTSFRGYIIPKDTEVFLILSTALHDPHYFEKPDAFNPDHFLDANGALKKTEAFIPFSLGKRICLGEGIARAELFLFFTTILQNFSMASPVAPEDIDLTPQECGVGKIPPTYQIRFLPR
As to the kind of experiment: Inhibition of CYP2B6 (unknown origin) using bupropion substrate. It counts as ADME. In short, it runs like this: (§1)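 Human liver microsomes with probe substrate and an NADPH-regenerating system in 0.1 M potassium phosphate pH 7.4 at 37 °C, run in duplicate. Inhibitor at 0–20 μM (0–2.5 μM for one compound), eight concentrations. Reactions were stopped with acetonitrile/formic acid containing isotope-labelled internal standard, and metabolite area ratios were compared with and without inhibitor. IC50 was taken by linear interpolation between bracketing concentrations.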

In a further data set the target is T2, Cytochrome P450 1A2 (Homo sapiens, UniProt P05177).
T2 sequence (P05177 whole entry): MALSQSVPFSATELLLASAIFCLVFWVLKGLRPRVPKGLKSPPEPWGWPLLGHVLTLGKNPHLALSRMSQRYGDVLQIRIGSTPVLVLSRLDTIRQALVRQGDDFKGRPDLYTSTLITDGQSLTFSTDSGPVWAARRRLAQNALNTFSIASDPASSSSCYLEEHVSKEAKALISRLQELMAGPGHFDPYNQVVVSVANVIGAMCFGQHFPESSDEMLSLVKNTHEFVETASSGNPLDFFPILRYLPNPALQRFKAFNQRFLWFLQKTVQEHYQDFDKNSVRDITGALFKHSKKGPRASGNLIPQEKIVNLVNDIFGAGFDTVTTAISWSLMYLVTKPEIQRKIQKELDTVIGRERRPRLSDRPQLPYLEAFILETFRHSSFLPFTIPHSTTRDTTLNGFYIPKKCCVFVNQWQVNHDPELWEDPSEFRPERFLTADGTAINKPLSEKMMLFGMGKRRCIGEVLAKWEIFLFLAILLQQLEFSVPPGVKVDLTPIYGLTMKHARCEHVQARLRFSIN
Description: Inhibition of CYP1A2 (unknown origin) using tacrin substrate. It is filed as ADME. In short, it runs like this: as §1

Another data set addresses Cytochrome P450 2C19 (Homo sapiens, UniProt P33261). As to the kind of experiment: Inhibition of CYP2C19 (unknown origin) using (S)-mephentoin substrate. It counts as ADME. In short, it runs like this:
as §1

In data set [1] the target is T3, Collagenase 3 (Homo sapiens, UniProt P45452). Description: Non-competitive inhibition of full-length recombinant human MMP-13 assessed as fTHP-15 substrate hydrolysis.
Data set [2] addresses T4, Cytochrome P450 3A4 (Homo sapiens, UniProt P08684). Description: Inhibition of CYP3A4 (unknown origin) using midazolam substrate. It is filed as ADME. In short, it runs like this:
(§2)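 Reactions stopped with acetonitrile/0.1% formic acid plus labelled internal standard. Metabolite measured by LC-MS area ratio. IC50 by linear interpolation.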

A further data set deals with Cytochrome P450 2C9 (Homo sapiens, UniProt P11712). As to the kind of experiment: Inhibition of CYP2C9 (unknown origin) using diclofenac substrate. It is filed as ADME. Summed up: as §1
A further data set deals with T5, Cytochrome P450 2C8 (Homo sapiens, UniProt P10632).
T5 sequence (P10632 whole entry): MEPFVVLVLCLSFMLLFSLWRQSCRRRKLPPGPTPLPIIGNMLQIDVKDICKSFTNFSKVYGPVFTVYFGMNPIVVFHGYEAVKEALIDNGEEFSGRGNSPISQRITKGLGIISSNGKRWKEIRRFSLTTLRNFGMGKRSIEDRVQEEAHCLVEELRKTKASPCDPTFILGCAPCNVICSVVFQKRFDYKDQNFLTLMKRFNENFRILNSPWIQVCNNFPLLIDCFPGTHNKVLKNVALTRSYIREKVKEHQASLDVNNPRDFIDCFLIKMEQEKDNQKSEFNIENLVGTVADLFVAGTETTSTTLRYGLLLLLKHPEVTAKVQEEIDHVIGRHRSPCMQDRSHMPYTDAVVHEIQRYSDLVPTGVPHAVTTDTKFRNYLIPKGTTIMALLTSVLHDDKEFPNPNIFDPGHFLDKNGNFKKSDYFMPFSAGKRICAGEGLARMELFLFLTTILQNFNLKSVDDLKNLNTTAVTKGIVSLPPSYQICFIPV
Description: Inhibition of CYP2C8 (unknown origin) using amodiaquine substrate. It is filed as ADME. In short, it runs like this: as §1

For data set [3], the target named is T4, Cytochrome P450 3A4. Description: Inhibition of CYP3A4 (unknown origin) using testosterone substrate. It is filed as ADME. Summed up:
as §2

In data set [4] the target is T3, Collagenase 3. Description: Inhibition of full-length recombinant human MMP-13 assessed as bovine type-2 collagen hydrolysis after 22 hrs by fluorescence assay.
Data set [5] deals with Liver microsome. Description: Half life in human liver microsomes by LC-MS/MS analysis. It is filed as ADME. Summed up:
(§3)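 Compound at 1 μM with 1 mg/mL liver microsomes in 100 mM potassium phosphate pH 7.4 at 37 °C with shaking. Reaction started with 1 mM NADPH (final). Aliquots were taken at 0, 5, 10, 20, 40 and 60 min and quenched in acetonitrile. Parallel incubations without NADPH were run.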

For the next data set, the target named is Cytochrome P450 2D6 (Homo sapiens, UniProt P10635). Description: Inhibition of CYP2D6 (unknown origin) using dextromethophan substrate. It is filed as ADME. In short, it runs like this:
as §1

Data set [6] deals with T3, Collagenase 3. Description: Competitive inhibition of full-length recombinant human MMP-13 assessed as fTHP-15 substrate hydrolysis by Lineweaver-Burke plot analysis. In short, it runs like this:
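Pro-MMP-13 activated with 1 mM APMA for 2 h at 37 °C. Enzyme at 4 nM was incubated with fTHP-15 at 2–25 μM and varying inhibitor in Tris pH 7.5/NaCl/CaCl2/Brij-35 buffer at room temperature. Fluorescence was read at ex 324/em 393 nm, and rates were taken from the linear portion. Mechanism was assigned by a mixed-model nonlinear fit (α parameter) and confirmed by Lineweaver–Burke plots.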

Data set [7] addresses T3, Collagenase 3. Particulars: 50 uM.
The test system of data set [8] is Liver microsome. Description: Half life in rat liver microsomes by LC-MS/MS analysis. It counts as ADME. In short, it runs like this: as §3
In a further data set the test system is Liver. Description: Half life in mouse liver microsomes by LC-MS/MS analysis. It is filed as ADME. In short, it runs like this: as §3
(In general: Liver microsomes are vesicles of endoplasmic reticulum, rich in cytochrome P450 enzymes.)

T4 sequence (P08684 whole entry): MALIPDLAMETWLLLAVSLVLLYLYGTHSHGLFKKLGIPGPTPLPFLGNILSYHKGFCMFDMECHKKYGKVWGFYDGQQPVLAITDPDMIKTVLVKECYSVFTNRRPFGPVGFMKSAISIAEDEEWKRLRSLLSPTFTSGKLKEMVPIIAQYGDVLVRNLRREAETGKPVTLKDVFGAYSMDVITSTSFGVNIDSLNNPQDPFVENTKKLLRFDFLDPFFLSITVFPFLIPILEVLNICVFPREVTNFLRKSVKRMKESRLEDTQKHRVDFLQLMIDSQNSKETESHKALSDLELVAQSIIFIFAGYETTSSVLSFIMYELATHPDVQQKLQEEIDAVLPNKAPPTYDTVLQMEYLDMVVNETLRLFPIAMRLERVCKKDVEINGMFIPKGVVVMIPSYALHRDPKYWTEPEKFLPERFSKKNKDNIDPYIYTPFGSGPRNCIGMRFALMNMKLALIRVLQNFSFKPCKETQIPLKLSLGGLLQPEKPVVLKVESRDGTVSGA
Chain of Cytochrome P450 2D6 (P10635 whole entry): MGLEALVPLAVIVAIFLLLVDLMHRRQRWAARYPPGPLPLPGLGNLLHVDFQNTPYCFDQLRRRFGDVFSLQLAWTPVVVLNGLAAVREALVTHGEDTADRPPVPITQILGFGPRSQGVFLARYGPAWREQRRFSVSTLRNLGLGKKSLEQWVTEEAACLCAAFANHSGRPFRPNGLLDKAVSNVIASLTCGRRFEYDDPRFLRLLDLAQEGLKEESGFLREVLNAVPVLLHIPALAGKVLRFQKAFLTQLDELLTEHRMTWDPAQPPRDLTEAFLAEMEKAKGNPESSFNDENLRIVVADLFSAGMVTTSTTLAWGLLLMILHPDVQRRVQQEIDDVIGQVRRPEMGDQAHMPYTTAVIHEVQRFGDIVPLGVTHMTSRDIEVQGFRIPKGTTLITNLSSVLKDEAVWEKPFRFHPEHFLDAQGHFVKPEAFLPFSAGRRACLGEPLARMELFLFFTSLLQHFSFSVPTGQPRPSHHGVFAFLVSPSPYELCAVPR
Chain of Cytochrome P450 2C9 (P11712 whole entry): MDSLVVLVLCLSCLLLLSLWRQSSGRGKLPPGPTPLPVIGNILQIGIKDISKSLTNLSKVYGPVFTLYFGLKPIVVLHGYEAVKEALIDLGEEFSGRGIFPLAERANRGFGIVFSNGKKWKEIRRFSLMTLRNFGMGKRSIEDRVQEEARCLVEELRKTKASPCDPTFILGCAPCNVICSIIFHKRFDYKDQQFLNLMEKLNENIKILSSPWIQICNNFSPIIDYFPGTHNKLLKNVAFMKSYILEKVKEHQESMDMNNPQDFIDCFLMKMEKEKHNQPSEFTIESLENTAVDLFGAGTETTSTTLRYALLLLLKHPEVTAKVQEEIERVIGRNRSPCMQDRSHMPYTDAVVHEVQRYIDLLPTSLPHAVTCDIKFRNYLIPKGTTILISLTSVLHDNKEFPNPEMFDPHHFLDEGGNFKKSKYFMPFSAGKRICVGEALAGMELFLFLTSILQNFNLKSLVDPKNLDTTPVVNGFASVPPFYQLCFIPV
Chain of Cytochrome P450 2C19 (P33261 whole entry): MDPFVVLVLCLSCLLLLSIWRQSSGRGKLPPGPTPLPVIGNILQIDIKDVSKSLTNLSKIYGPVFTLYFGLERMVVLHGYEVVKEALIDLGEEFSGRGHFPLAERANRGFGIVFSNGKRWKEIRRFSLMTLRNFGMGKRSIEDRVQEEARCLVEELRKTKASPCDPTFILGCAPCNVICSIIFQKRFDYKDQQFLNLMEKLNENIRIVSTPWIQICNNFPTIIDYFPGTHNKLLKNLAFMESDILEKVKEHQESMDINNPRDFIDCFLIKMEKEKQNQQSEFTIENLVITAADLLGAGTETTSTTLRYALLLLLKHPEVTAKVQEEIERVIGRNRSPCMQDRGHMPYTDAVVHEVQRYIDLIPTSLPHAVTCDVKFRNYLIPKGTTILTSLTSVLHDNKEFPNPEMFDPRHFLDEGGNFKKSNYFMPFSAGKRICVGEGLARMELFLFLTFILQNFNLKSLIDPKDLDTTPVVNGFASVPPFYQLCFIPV

A word on the IC50: it is the midpoint of a concentration-inhibition curve. On to `Cc1ccc(CSc2nc3c(c(=O)[nH]2)CCC3)cc1`, for which the IC50 at Cytochrome P450 2B6 was greater than 20 µM; on Cytochrome P450 1A2, 3.7 µM; on Cytochrome P450 2C19 it was 7.9 µM; at Collagenase 3 [1] it was 2400 nM; against Cytochrome P450 3A4 [2] it was greater than 20 µM; against Cytochrome P450 2C9 it was 8.8 µM. Further, the IC50 on Cytochrome P450 2C8 was greater than 20 µM; at Cytochrome P450 3A4 [3] it was greater than 20 µM; at Collagenase 3 [4], 400 nM; at Cytochrome P450 2D6, greater than 20 µM. Also, the t1/2 in the data set on Liver microsome [5] is recorded as 7.3 min.
Regarding `CC(=O)NO`, the Kb on Collagenase 3 [6] turned out to be 1.2 mM.
The term inhibition denotes the change of the read-out against control, counted positive when it falls. Read a high inhibition as a strong effect. Take `O=C(O)CN(CCN(CC(=O)O)CC(=O)O)CC(=O)O`: the inhibition against Collagenase 3 [7] stood at 70%.
In the case of `CCN(CC)CCNC(=O)c1c(C)[nH]c(/C=C2\C(=O)Nc3ccc(F)cc32)c1C` [SUNITINIB], the t1/2 amounted to 26.5 min with Liver microsome [8], 12.3 min in the data set with Liver and 44.1 min in the data set with Liver microsome [5].

The record behind these values is ChEMBL document CHEMBL3352788, “Characterization of selective exosite-binding inhibitors of matrix metalloproteinase 13 that prevent articular cartilage degradation in vitro” (J Med Chem, 2014).
